SIAE inh: blocks human sialic acid acetylesterase | SIAE FP-Rh probe binding, fluorescence polarization | inhibition, % at 9.66 µM | actives 0.69% (n = 370,000) | AID 1053197;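 active means inhibition above a cutoff: mean of compounds within the control limits plus 3 SD of those, cut at about 17% in these data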
HTRA1 inh: HTRA1 (human) protease inhibition; Q92743; recombinant HTRA1, FP-rhodamine activity-based probe, fluorescence polarization; inhibition, % at 5.96 µM; actives 0.5% (n = 340,000); in the data active means inhibition above about 36%
Target sequence (Q92743 whole entry, looked up): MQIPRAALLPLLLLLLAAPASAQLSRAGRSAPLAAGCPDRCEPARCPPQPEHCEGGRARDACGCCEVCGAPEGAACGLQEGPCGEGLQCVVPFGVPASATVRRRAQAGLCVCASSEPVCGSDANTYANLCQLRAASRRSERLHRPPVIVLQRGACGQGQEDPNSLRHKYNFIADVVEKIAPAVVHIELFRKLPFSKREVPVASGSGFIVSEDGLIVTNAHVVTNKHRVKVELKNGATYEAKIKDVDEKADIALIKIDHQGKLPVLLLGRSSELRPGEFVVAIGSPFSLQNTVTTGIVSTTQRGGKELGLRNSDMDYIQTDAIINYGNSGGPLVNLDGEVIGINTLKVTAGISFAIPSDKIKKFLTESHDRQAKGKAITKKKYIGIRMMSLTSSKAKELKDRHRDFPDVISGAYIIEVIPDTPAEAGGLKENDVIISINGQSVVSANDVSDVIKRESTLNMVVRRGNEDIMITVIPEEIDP
PRMT1 inh: inhibitors of human PRMT1; Q99873; recombinant PRMT1, activity-based probe fluorescence polarization; inhibition, % at 2.79 µM; actives 1.3% (n = 370,000); AID 652257;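 active means inhibition above about 21% made by adding two undisclosed values, limit read from the data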
ABHD4 inh: ABHD4 (mouse) inhibition, primary FP screen; purified mABHD4, FP-Rh probe fluorescence polarization; inhibition, % at 8.92 µM; Q8VD66; actives 0.54% (n = 370,000);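 active means inhibition exceeding the mean over every tested compound plus 3 SD, cut at about 30% in these data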
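Assay system: mABHD4 protein; medium: HEPES pH 7.0, NaCl, Pluronic buffer; dosing: 8.92 µM, single dose; schedule: 45 min + 60 min at 25 °C; signal: FP readout, ex 525 nm / em 598 nm; read-out: normalized percent inhibition of probe labeling; repeats: single replicate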
JMJD2C inh: human JMJD2C demethylase inhibition | actives 0.069% (n = 330,000) | GST-JMJD2C(1-420) H3K9me3 demethylation, DELFIA europium | inhibition, % at 2.35 µM;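 active means more than half of a compound's replicate wells show inhibition beyond 50%, single wells judged on their own value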;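 further: signal counts dimethyl H3K9 product captured on neutravidin plate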
PRMT1 confirm: confirmation of human PRMT1 inhibitors; shares compounds with PRMT1 inh; recombinant His-PRMT1, activity-based probe fluorescence polarization; inhibition, % at 2.79 µM; actives 42% (n = 3,300);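 active means mean inhibition across replicates above the hit cutoff derived for the earlier primary screen, cut at about 22% in these data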
Numbers stand for hits; . = inactive; / = not tested or not shown. This is a sample that favours compounds with a hit; in the whole collection about 2.4% have one here.

SMILES	SIAE inh	HTRA1 inh	PRMT1 inh	ABHD4 inh	JMJD2C inh	PRMT1 confirm
CC(=O)c1cccc(NC(=S)NC2CC2)c1	.	.	.	.	.	/
CC1(C(=O)NCC2CCOCC2)Cc2c(-c3cccc(C(F)(F)F)c3)ccnc2O1 (stereo unspecified)	.	/	.	.	/	/
Cc1ccc(-c2nc3cnccn3c2Nc2ccc3c(c2)OCO3)o1	.	.	25.9	.	.	.
O=C(/C=C/c1ccco1)Nc1ccccc1C(=O)Nc1cccc(C(=O)O)c1	.	.	25	.	.	.
O=C(O)c1cc(N/N=C/c2ccc(-c3ccc(F)cc3)o2)ccc1Cl	.	.	34.4	.	.	.
O=C(Nc1ccc(F)cc1)OCCN1C(=O)CCC12CCC(c1ccc(Cl)cc1)CC2 (stereo unspecified)	.	/	.	.	/	/
Cc1ccc(/C=C/C(=O)OCC(=O)N(C)c2c(N)n(Cc3ccccc3)c(=O)[nH]c2=O)o1	.	.	44.0	.	/	.
CNc1nc(-c2ccccn2)nnc1-c1ccccc1	.	.	.	.	.	/
NC(CSS(=O)(=O)O)=NCCC12CC3CC(CC(O)(C3)C1)C2	.	.	40.9	.	.	43.6
CCC1Oc2ccc(C)cc2N(CC(=O)N(Cc2ccc(C)o2)C2CCCC2)C1=O (stereo unspecified)	.	.	47	.	.	38
O=C(CN1CC[n+]2c(-c3cccs3)csc21)c1ccc(Br)cc1	.	.	25.1	.	.	42.2
COc1ccc(C2=NS(=O)(=O)N(C)C(C(=O)Nc3ccc(F)cc3F)=C2)cc1	.	.	85.0	.	.	.
CCCCCCOc1ccc(N2C(=O)CC(N3CCC(C(=O)OCC)CC3)C2=O)cc1 (stereo unspecified)	.	.	.	.	.	/
COc1ccccc1CN(C)C(=O)C1CCCN(c2nc3ccccc3o2)C1 (stereo unspecified)	.	/	.	.	/	/
O=C(CSc1ncnc2sc3c(c12)CCCC3)Nc1ccc(Oc2ccccc2)cc1	.	/	.	.	/	/
O=C1/C(=C/c2ccco2)SC(=S)N1C1CCS(=O)(=O)C1 (stereo unspecified)	.	.	36.5	.	.	.
O=C(NCc1ccccc1)C(c1cccc2ccccc12)n1c(=O)c(-c2ccco2)nc2ccccc21 (stereo unspecified)	.	/	.	.	/	/
Cc1ccccc1NC(=O)Cc1nc(COC(=O)CSc2ccc(F)cc2)cs1	.	.	.	.	/	/
C=CCN(Cc1ccccc1)C(C#CC(=C)C)Cc1ccccc1 (stereo unspecified)	.	/	.	.	/	/
CC(C)OC(=O)CSc1nnc(-c2ccccn2)n1-c1ccccc1	.	.	.	.	.	/
CC1(C)CC(=O)C(C=Nc2ccc(O)cc2)=C(O)C1	.	.	.	.	.	/
Cc1ccc(CNC(=O)CSc2c3c(nc4ccc(Cl)cc24)CCCC3)o1	.	.	50.4	.	.	.
Cc1ccc(N2C(=O)CC(Sc3ccccc3C(=O)O)C2=O)cc1 (stereo unspecified)	.	.	85.6	.	.	24.0
C[C@H]1CCCCO[C@@H](CN(C)CC2CC2)[C@@H](C)CN([C@@H](C)CO)C(=O)c2cc(NS(=O)(=O)c3ccccc3)ccc2O1	.	/	.	.	/	/
Cc1cc(C)cc(N(CC(=O)NC2CCC(C)CC2)S(=O)(=O)c2ccccc2)c1 (stereo unspecified)	.	/	.	.	/	/
SMILES	SIAE inh	HTRA1 inh	PRMT1 inh	ABHD4 inh	JMJD2C inh	PRMT1 confirm
CC(=O)CSc1cc(-c2ccccc2)nc2ncnn12	.	.	28	.	.	37
CC(=O)Nc1ccc(S(=O)(=O)NNc2ccc([N+](=O)[O-])cc2)cc1	.	.	31.9	.	.	.
COc1ccc(C2=NN(C(=O)COC(=O)c3ccc(S(C)(=O)=O)c([N+](=O)[O-])c3)C(c3ccco3)C2)cc1 (stereo unspecified)	.	.	41	.	.	.
Cc1cc2nc(-c3ccc(Cl)cc3)c(Cc3ccsc3)n2c(C)c1Br	.	/	.	.	/	/
CC(=O)c1cccc(NC(=O)/C(=C/c2ccco2)NC(=O)c2ccco2)c1	.	.	46	.	.	27
CCOC(=O)c1c(NC(C)=O)sc2c1CCC(C=O)=C2Sc1ccccc1	.	.	31	.	.	.
C[C@H]1CCCN1c1cccc2c1S(=O)(=O)N(C1CC1)CCCO2	.	/	.	.	/	/
CN(Cc1ccccc1)S(=O)(=O)c1cccc(C(=O)OCc2cccc([N+](=O)[O-])c2)c1	.	/	.	.	/	/
CCC(=O)NC(c1cccs1)c1cc(Cl)c2ccccc2c1O (stereo unspecified)	.	.	.	.	.	/
COc1cc2c(c(OC)c1)[C@H](/C=C/c1ccccc1)[C@@H]([C@H](O)CO)OC2	.	/	.	.	/	/
FC(F)(F)c1ccccc1Cc1c(-c2ccco2)nc2ccc(Cl)cn12	.	/	34.6	.	/	.
CCN(Cc1cccs1)c1ncnc2ccc(-c3ccc4c(c3)OCO4)cc12	.	/	.	.	/	/
O=S(=O)(c1ccccc1F)N1CCN(Cc2cc3c(cc2O)OCO3)CC1	.	.	25	.	.	.
C=C1CCN(c2ccc(C(=O)O)cc2[N+](=O)[O-])CC1	/	/	/	/	.	/
O=C1[C@@H](Oc2ccccc2)[C@@H](c2cnc3ccccc3c2)N1c1ccccc1	.	.	.	.	/	/
COCCn1c2nc(=O)n(-c3ccccc3)c(=O)c-2nc2ccccc21	.	.	115	.	/	113
CC[n+]1c(/C=C2\C=C(C)CC(C)C2)sc2ccccc21 (stereo unspecified)	/	.	/	/	.	/
CCOC(=O)c1c(N2C(=O)C3C4C=CC(O4)C3C2=O)sc2c1CCCC2 (stereo unspecified)	.	.	82	.	.	56
COc1ccc(C#CCN(Cc2ccc(OC)cc2OC)C(N)=NC(=O)CCc2ccccc2)cc1	.	/	.	.	/	/
Clc1ccc(-n2c(SCc3cccc4ccccc34)nnc2-c2cccnc2)cc1	.	/	.	.	/	/
CC1Cc2cc(S(=O)(=O)NCc3ccccc3)ccc2N1C(=O)C1CC1 (stereo unspecified)	.	.	46.5	.	.	.
CC(C)c1ccc(NC(=O)C2(C)Cc3c(-c4cccc(C(N)=O)c4)ccnc3O2)cc1 (stereo unspecified)	.	/	.	.	/	/
Cc1ccc(-n2ccnc(SCC(=O)NCCc3ccccc3)c2=O)cc1F	.	.	59	.	.	42
CC(CCN1CCC(C(O)(c2ccccc2)c2ccccc2)CC1)Oc1ccc(OC(F)(F)F)cc1 (stereo unspecified)	.	/	.	.	/	/
O=C(CN1CCCC1)Nc1ccc(Cl)cc1C(F)(F)F	.	.	.	.	.	/
COc1cc(OC)c2c(-c3cccc(-c4ccc(F)c(Cl)c4)c3)cc(=O)oc2c1	.	.	.	.	/	/
COCCNc1nc(-c2ccc(OC)cc2C)c2sc(-c3ccccc3)cc2n1	.	/	.	.	/	/
S=c1[nH]c2cnc(Cl)nc2[nH]1	.	.	43	.	/	34
Cc1ccc(N2C(=O)CC(Sc3ccccc3C(=O)O)C2=O)cc1C (stereo unspecified)	.	.	61.9	.	.	.
CC(=O)c1cccc(-c2ccnc3c2CC(C(=O)Nc2ccc(Cl)c(C(F)(F)F)c2)O3)c1 (stereo unspecified)	.	/	.	.	/	/

Source: PubChem (several laboratories)
